These results are taken from ChEMBL document CHEMBL1764985, “Design, synthesis, and evaluation of coumarin-based molecular probes for imaging of myelination” (J Med Chem, 2011).

Data set [1] deals with Myelin basic protein (Mus musculus) (UniProt P04370). Nature of the data set: Binding affinity to corpus collosum myelin in central nervous system of mouse […] by fluorescent microscopy. The data set is classed as tissue-based. Particulars: Corpus callosum.
The species named for data set [2] is Mus musculus. The experiment in a line: Selectivity for mouse white matter myelin over gray matter myelin. The data set is classed as tissue-based. In short, it runs like this: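 Mouse brain sections stained with compound at 100 μM. Fluorescence intensity measured in predefined ROIs: part of the corpus callosum (white matter) and a subcortical gray matter region. White/gray intensity ratio calculated; mean ± SD, n = 3.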

Data set [3] addresses Myelin basic protein (Mus musculus) (UniProt P04370). Nature of the data set: Binding affinity to corpus collosum myelin in myelin deficient shiverer mouse assessed as myelination levels at 100 uM after 20 mins by fluorescent microscopy relative to control. Particulars: Corpus callosum. In short, it runs like this: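 Frozen 20 μm brain sections from wild-type C57BL/6 and shiverer (C3Fe.SWV-Mbp^shi/J) mice stained with compound at 100 μM, with anti-MBP immunostaining of the same sections. Pixel intensity in a corpus callosum ROI (midline to below cingulum apex) quantified. Wild-type set to 100, shiverer expressed as percentage. Nonpaired Student's t test.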

Data set [4] has the same target. The experiment in a line: Binding affinity to cerebellum myelin in central nervous system of mouse […] by fluorescent microscopy.
Data set [5] is described as follows: Half life of the compound in mouse brain. It is filed as ADME, tissue-based.
Data set [6] in a line: Lipophilicity, log P of the compound. The data set is classed as physicochemical. The following applies: octanol/water.
Data set [7] deals with Myelin basic protein (Mus musculus) (UniProt P04370). The experiment in a line: Binding affinity to caudate putamen myelin in mouse by fluorescent microscopy. The data set is classed as tissue-based. In short, it runs like this:
(§1)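 Wild-type mice given 40 mg/kg via tail vein under anesthesia, then perfused transcardially with saline followed by 4% PFA in PBS. Brain sections imaged by fluorescence microscopy (BP470/40 nm filter) for in situ staining in cerebellum, caudate putamen/striatum and temporal cortex. Same sections co-stained with anti-MBP antibody for comparison.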

The target is the same in data set [8]. The experiment in a line: Binding affinity to temporal cortex myelin in mouse by fluorescent microscopy. It is filed as tissue-based. In short, it runs like this:
as §1

Data set [9] deals with Mus musculus. Nature of the data set: Binding affinity to sciatic nerve myelin in C57BL/6 mouse at 40 mg/kg after 20 mins, iv after 10 mins by fluorescent microscopy. The data set is classed as functional, organism-based. Further details: dose 40 mg/kg. The method in brief: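 Eight-week C57BL/6 mice dosed 40 mg/kg by tail vein in saline; saline alone as control. At 10 min, mice anesthetized with isoflurane and sciatic nerves surgically exposed and imaged under a dissection fluorescence microscope (LP 590 filter). Nerves imaged again after perfusion.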

The target in data set [10] is Myelin basic protein (Mus musculus) (UniProt P04370). The experiment in a line: Binding affinity to sciatic nerve myelin in peripheral nervous system of mouse at 100 uM […] by Black gold II staining.

Molecules are shown by their SMILES. Active and inactive are the calls of the source. The rule behind the calls is not given here.

Sequence of Myelin basic protein (Mus musculus) (P04370 whole entry, the tested form may be a part): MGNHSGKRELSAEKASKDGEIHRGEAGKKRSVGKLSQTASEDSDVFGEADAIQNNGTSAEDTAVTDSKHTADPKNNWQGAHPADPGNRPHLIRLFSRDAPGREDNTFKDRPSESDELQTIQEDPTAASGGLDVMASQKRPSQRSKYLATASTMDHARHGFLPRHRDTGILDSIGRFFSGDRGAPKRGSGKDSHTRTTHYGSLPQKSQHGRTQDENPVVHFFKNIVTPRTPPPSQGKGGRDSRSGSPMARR

Turning to `CCN(CC)c1ccc(-c2ccc3cc(-c4nc5ccccc5[nH]4)c(=O)oc3c2)cc1`, the result in data set [1] was Active. Take `O=c1cc(C(F)(F)F)c2ccc(O)cc2o1`: the outcome in data set [1] was inactive.

In the case of `CC(=O)Oc1ccc2oc(=O)c(-c3ccc(N(C)C)cc3)cc2c1`, in the data set listed under Mus musculus [2], the white/gray matter fluorescence ratio is 1.53. Moreover, in data set [1], the result was Active. Consider `Nc1cc2ccccc2oc1=O`, for which, in [1], the outcome was inactive. For `CN(C)c1ccc(-c2cc3cc(O)ccc3oc2=O)cc1`, the white/gray matter fluorescence ratio in the data set listed under Mus musculus [2] was 1.48. Further, the result in data set [1] was Active.

Regarding `CN(C)c1ccc(-c2cc3cc(OCCF)ccc3oc2=O)cc1`, the white/gray matter fluorescence ratio in the data set filed under Mus musculus [2] worked out at 1.33. Further, in data set [1], the outcome was Active.

For the compound `O=c1oc2ccccc2cc1-c1ccc([N+](=O)[O-])cc1`, in [1], the outcome was inactive.

As for `CN(C)c1ccc(-c2cc3ccccc3oc2=O)cc1`, in the data set listed under Mus musculus [2], the white/gray matter fluorescence ratio was determined as 1.34. The result in data set [1] was Active. The like results for `Nc1ccc(-c2cc3ccccc3oc2=O)cc1` were, in that order, 1.39 and “Active”.

`COc1ccc2ccc(=O)oc2c1`: the result in data set [1] was inactive.

`Nc1ccc(-c2cc3cc(F)ccc3oc2=O)cc1`: the outcome in data set [1] was Active. Same read-out and setting: in the case of `CCN(CC)c1ccc(-c2ccc3cc(-c4nc5ccccc5n4C)c(=O)oc3c2)cc1` it was “Active”. `O=c1ccc2ccccc2o1`: the outcome in data set [1] was inactive.

With `CCN(CC)c1ccc(-c2ccc3cc(-c4ccc(N)cc4)c(=O)oc3c2)cc1`, the result in data set [1] was Active. Turning to `CCN(CC)c1ccc(-c2ccc3cc(-c4ccc([N+](=O)[O-])cc4)c(=O)oc3c2)cc1`, the result in data set [1] was Active. With `CN(C)c1ccc(-c2cc3cc(OCCCF)ccc3oc2=O)cc1`, in the data set filed under Mus musculus [2], the white/gray matter fluorescence ratio amounted to 1.38. Besides, the outcome in data set [1] was Active. Regarding `Cc1cc(=O)oc2ccccc12`, the outcome in data set [1] was inactive. On the same count and under the same terms, the result for `Nc1cc(=O)oc2ccccc12` reads “inactive”.

By half-life is commonly meant how long it takes for the measured level to halve. Low readings indicate rapid decline, high ones slow decline. By logP is commonly meant a log measure of how a compound divides between an organic and an aqueous phase. A lower logP goes with lower lipophilicity. As to `CN(C)c1ccc(-c2cc3ccc(OCCCF)cc3oc2=O)cc1`, the white/gray matter fluorescence ratio in the data set listed under Mus musculus [2] came to 1.54. Besides, the Activity in data set [3] is 12%. Further, the outcome (in data set [4]; in [7]; in data set [1]; in data set [8]; with Mus musculus [9]; in data set [10]) was Active. The compound further registered a half-life in [5] of 20 min. This compound gave a logP in [6] of 3.82. Turning to `CN(C)c1ccc(-c2cc3ccc(OCCF)cc3oc2=O)cc1`, in the data set listed under Mus musculus [2], the white/gray matter fluorescence ratio amounted to 1.52. Moreover, the outcome in [1] was Active.

For `O=c1cc(O)c2ccccc2o1`, the result in data set [1] was inactive. Same read-out and setting: the result for `O=c1oc2ccccc2cc1-c1ccccc1` reads “inactive”; that for `CN(C)c1ccc2c(C(F)(F)F)cc(=O)oc2c1`, “inactive”. On the same count and under the same terms, in the case of `CCN(CC)c1ccc(-c2ccc3cc(C(=O)c4cccs4)c(=O)oc3c2)cc1` it was “Active”. As to `O=c1oc2ccccc2c(O)c1Cc1c(O)c2ccccc2oc1=O`, the outcome in data set [1] was inactive. On the same count and under the same terms, the result for `O=c1oc2cc(O)ccc2cc1-c1ccccc1` reads “inactive”. Regarding `CN(C)c1ccc(-c2cc3ccc(O)cc3oc2=O)cc1`, in the data set listed under Mus musculus [2], the white/gray matter fluorescence ratio came out at 1.25. For the same compound, the outcome in [1] was Active. As for `CCN(CC)c1ccc(-c2ccc3cc(-c4nc5ccccc5s4)c(=O)oc3c2)cc1`, the result in data set [1] was Active. With `CCN(CC)c1ccc(-c2ccc3cc(-c4ccc(CBr)cc4)c(=O)oc3c2)cc1`, in [1], the outcome was Active. Still for that read-out and setting: in the case of `O=c1oc2ccccc2cc1O` it was “inactive”; in that of `Nc1ccc2c(C(F)(F)F)cc(=O)oc2c1`, “inactive”.

Regarding `CN(C)c1ccc(-c2cc3cc(F)ccc3oc2=O)cc1`, the outcome in data set [1] was Active. Consider `CC(=O)Oc1ccc2cc(-c3ccc(N(C)C)cc3)c(=O)oc2c1`, for which the white/gray matter fluorescence ratio in the data set listed under Mus musculus [2] was 1.35. The result in data set [1] was Active. In the case of `O=c1oc2ccc(F)cc2cc1-c1ccc([N+](=O)[O-])cc1`, the outcome in [1] was inactive. On to `Cc1ccc2ccc(=O)oc2c1`, for which, in data set [1], the outcome was inactive.
